Assay [1] concerns Staphylococcus aureus. Kind of assay: Antimicrobial activity against Staphylococcus aureus IFO12732 at 100 uM after 20 hrs. It counts as functional, organism-based. The gist of the method:
(§1)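 Broth microdilution in Mueller Hinton broth. Test bacteria are pre-grown 20 h at 30 °C on a reciprocal shaker, pelleted, and resuspended in saline at 1 × 10^5 cells/mL. Each well holds medium, cell suspension (1:10 of the well volume) and sample in DMSO. Plates are incubated 20 h at 30 °C, then growth is read as absorbance at 650 nm.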

The next assay has as its system Candida albicans. In words: Antimicrobial activity against Candida albicans IFO1594 at 100 uM after 20 hrs. In kind it is functional, organism-based. The gist of the method:
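C. albicans is cultured in yeast nitrogen base with 2% glucose for 20 h at 30 °C, harvested, and suspended in saline at 1 × 10^5 cells/mL. The suspension is combined in wells with the same medium and sample in DMSO. After 20 h at 30 °C, absorbance at 650 nm gives growth.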

The subject of assay [2] is Bacillus subtilis. Kind of assay: Antimicrobial activity against Bacillus subtilis PCI219 at 100 uM after 20 hrs. In kind it is functional, organism-based. The gist of the method: as §1
For another assay, the system named is Escherichia coli. In words: Antimicrobial activity against Escherichia coli NIH-JC2 at 100 uM after 20 hrs. It counts as functional, organism-based. The gist of the method:
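E. coli is grown in Mueller Hinton broth for 20 h at 30 °C with shaking, spun down, and brought to 1 × 10^5 cells/mL in saline. This suspension is mixed in wells with medium and DMSO sample solution. The plate is incubated 20 h at 37 °C and growth is read at 650 nm.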

Assay [3] deals with Micrococcus luteus. Kind of assay: Antimicrobial activity against Micrococcus luteus ATCC 9343 at 100 uM after 20 hrs. In kind it is functional, organism-based. The gist of the method: as §1
The test system of assay [4] is Bacillus subtilis. In words: Antimicrobial activity against Bacillus subtilis PCI219 after 20 hrs. Particulars: PCI219, 20 h. In kind it is functional. The gist of the method: as §1
The test system of assay [5] is Staphylococcus aureus. In words: Antimicrobial activity against Staphylococcus aureus IFO12732 after 20 hrs. In kind it is functional. As to conditions: IFO12732, 20 h. The gist of the method: as §1
Assay [6] relates to Micrococcus luteus. Kind of assay: Antimicrobial activity against Micrococcus luteus ATCC 9343 after 20 hrs. In kind it is functional. Particulars: ATCC 9343, 20 h. The gist of the method:
as §1

In brackets after ≈: the same amount, converted by molar mass. Activity calls are given as the source filed them. No cut-off for these calls is given here.

As to `C[C@@H]1CCC(=O)C2=C3O[C@@]4(C)[C@H](C)C[C@@]3(OC2=O)[C@H](/C=C/[C@H]1O)[C@H]4O`, the outcome with Staphylococcus aureus [1], in the assay with Candida albicans, with Bacillus subtilis [2], in the assay with Escherichia coli and with Micrococcus luteus [3] was inactive.
Regarding `C[C@@H]1CCC(=O)C2=C3O[C@@]4(C)[C@H](C)C[C@@]3(OC2=O)[C@H](/C=C/C1=O)[C@H]4O`, the MIC against Bacillus subtilis [4], against Staphylococcus aureus [5] and in the assay with Micrococcus luteus [6] was 29 mg/L (≈ 83.7 µM) in each case. Also, the result with Candida albicans and with Escherichia coli was inactive.

By MIC is commonly meant the least concentration at which growth counts as inhibited.

(Values after ChEMBL document CHEMBL1649344, “Abyssomicin I, a modified polycyclic polyketide from Streptomyces sp. CHI39” (2010).)
